Test results: ChEMBL document CHEMBL1144053, “Six triterpenoid saponins from Mmaesa laxiflora” (J Nat Prod, 1999)
Active and inactive are the calls of the source. The calls are words filed in the database; no cut-off is given here.

Legend:
A549 = assay: Cytotoxicity against human A549 cells by MTT assay; assay type: functional, cell-based
In short: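 A-549 cells from NCI; standard MTT-based colorimetric cytotoxicity assay.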

[1] = Inhibition of tubulin polymerization at 10 mg/mL by tubulin assembly assay; parameters: scale not given: the % may be the effect or the level left
In short: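 Test compound added to cold (6 °C) tubulin solution; assembly started by shifting the temperature from 6 to 37 °C. Turbidity followed over time, with polymerization rate taken from the slope of the turbidity increase.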

[2] = Inhibition of tubulin polymerization at 1 ug/mL by tubulin assembly assay; parameters: scale not given: the % may be the effect or the level left
In short: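 Compound added to cold (6 °C) tubulin solution; assembly started by a temperature shift from 6 to 37 °C. Turbidity followed over time, with polymerization rate taken as the slope of the turbidity increase.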

Structure (SMILES)	Activity (A549)	Activity [1]	Activity [2]
CCC/C=C\C(=O)O[C@H]1CC(C)(C)C[C@H]2C3=CC[C@@H]4[C@@]5(C)CC[C@H](O[C@@H]6O[C@H](C(=O)O)[C@@H](O)[C@H](O[C@@H]7O[C@H](CO)[C@H](O)[C@H](O)[C@H]7O[C@@H]7O[C@@H](C)[C@H](O)[C@@H](O)[C@H]7O[C@@H]7O[C@@H](C)[C@H](O)[C@@H](O)[C@H]7O)[C@H]6O[C@@H]6O[C@H](CO)[C@H](O)[C@H](O)[C@H]6O)C(C)(C)[C@@H]5CC[C@@]4(C)[C@]3(C)C[C@@H](O)[C@@]12CO	inactive	41%	–
C/C=C(\C)C(=O)O[C@H]1CC(C)(C)C[C@H]2C3=CC[C@@H]4[C@@]5(C)CC[C@H](O[C@@H]6O[C@H](C(=O)O)[C@@H](O)[C@H](O[C@@H]7O[C@H](CO)[C@H](O)[C@H](O)[C@H]7O[C@@H]7O[C@@H](C)[C@H](O)[C@@H](O)[C@H]7O[C@@H]7O[C@@H](C)[C@H](O)[C@@H](O)[C@H]7O)[C@H]6O[C@@H]6O[C@H](CO)[C@H](O)[C@H](O)[C@H]6O)C(C)(C)[C@@H]5CC[C@@]4(C)[C@]3(C)C[C@@H](OC(C)=O)[C@@]12CO	inactive	41%	–
C/C=C(\C)C(=O)O[C@H]1CC(C)(C)C[C@H]2C3=CC[C@@H]4[C@@]5(C)CC[C@H](O[C@@H]6O[C@H](C(=O)O)[C@@H](O)[C@H](O[C@@H]7O[C@H](CO)[C@H](O)[C@H](O)[C@H]7O[C@@H]7O[C@@H](C)[C@H](O)[C@@H](O)[C@H]7O[C@@H]7O[C@@H](C)[C@H](O)[C@@H](O)[C@H]7O)[C@H]6O[C@@H]6O[C@H](CO)[C@H](O)[C@H](O)[C@H]6O)C(C)(C)[C@@H]5CC[C@@]4(C)[C@]3(C)C[C@@H](O)[C@@]12CO	inactive	41%	–
COc1cc2c(c(OC)c1OC)-c1ccc(OC)c(=O)cc1[C@@H](NC(C)=O)CC2	–	–	50%
CCC/C=C\C(=O)O[C@H]1CC(C)(C)C[C@H]2C3=CC[C@@H]4[C@@]5(C)CC[C@H](O[C@@H]6O[C@H](C(=O)O)[C@@H](O)[C@H](O[C@@H]7O[C@H](CO)[C@H](O)[C@H](O)[C@H]7O[C@@H]7O[C@@H](C)[C@H](O)[C@@H](O)[C@H]7O[C@@H]7O[C@@H](C)[C@H](O)[C@@H](O)[C@H]7O)[C@H]6O[C@@H]6O[C@H](CO)[C@@H](O)[C@H](O)[C@H]6O)C(C)(C)[C@@H]5CC[C@@]4(C)[C@]3(C)C[C@@H](O)[C@@]12CO	inactive	41%	–
C/C=C(\C)C(=O)O[C@H]1CC(C)(C)C[C@H]2C3=CC[C@@H]4[C@@]5(C)CC[C@H](O[C@@H]6O[C@H](C(=O)O)[C@@H](O)[C@H](O[C@@H]7O[C@H](CO)[C@H](O)[C@H](O)[C@H]7O[C@@H]7O[C@@H](C)[C@H](O)[C@@H](O)[C@H]7O[C@@H]7O[C@@H](C)[C@H](O)[C@@H](O)[C@H]7O)[C@H]6O[C@@H]6O[C@H](CO)[C@@H](O)[C@H](O)[C@H]6O)C(C)(C)[C@@H]5CC[C@@]4(C)[C@]3(C)C[C@@H](O)[C@@]12CO	inactive	41%	–
C/C=C(\C)C(=O)O[C@H]1CC(C)(C)C[C@H]2C3=CC[C@@H]4[C@@]5(C)CC[C@H](O[C@@H]6O[C@H](C(=O)O)[C@@H](O)[C@H](O[C@@H]7O[C@H](CO)[C@H](O)[C@H](O)[C@H]7O[C@@H]7O[C@@H](C)[C@H](O)[C@@H](O)[C@H]7O[C@@H]7O[C@@H](C)[C@H](O)[C@@H](O)[C@H]7O)[C@H]6O[C@@H]6O[C@H](CO)[C@@H](O)[C@H](O)[C@H]6O)C(C)(C)[C@@H]5CC[C@@]4(C)[C@]3(C)C[C@@H](OC(C)=O)[C@@]12CO	inactive	41%	–
